Converted amounts (≈) assume the structure as drawn.
What was measured:
Human alphaherpesvirus 3 [1] = test: Antiviral activity against TK+ VZV OKA in HEL cells assessed as reduction of virus plaque formation; assay type: functional, organism-based; conditions: Human alphaherpesvirus 3, OKA
Human alphaherpesvirus 3 [2] = test: Antiviral activity against TK- VZV 07/1 in HEL cells assessed as reduction of virus plaque formation; assay type: functional, organism-based; conditions: Human alphaherpesvirus 3, 07/1, HEL
Human betaherpesvirus 5 [3] = test: Antiviral activity against HCMV AD169 in HEL cells assessed as reduction of virus plaque formation after 5 days; assay type: functional, organism-based; conditions: Human betaherpesvirus 5, AD169, HEL, 120 h
Method in brief: (§1)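 Confluent human embryonic lung (HEL) cell monolayers in microtiter plates were inoculated with 100 PFU of HCMV (AD169 or Davis) and left 2 h for adsorption. Residual virus was then removed and compound was added at varying concentrations. Viral cytopathicity was read once it reached completion in untreated infected controls. EC50 is the concentration inhibiting cytopathicity by 50%.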

Human betaherpesvirus 5 [4] = test: Antiviral activity against HCMV Davis in HEL cells assessed as reduction of virus plaque formation after 5 days; assay type: functional, organism-based; conditions: Human betaherpesvirus 5, Davis, 120 h
Method in brief: as §1, with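 “controls.” for “controls. EC50 is the concentration inhibiting cytopathicity by 50%.”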

[5] = Cytotoxicity against HEL cells assessed as alteration in cell morphology after 3 days; assay type: cell-based; conditions: human
Method in brief: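 HEL cell cultures exposed to compound were inspected by microscope for altered morphology. MCC is the minimum concentration causing a microscopically detectable alteration of cell morphology.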

[6] = Cytotoxicity against HEL cells assessed as reduction of cell growth after 3 days; assay type: cell-based; conditions: human
Method in brief: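 HEL cell suspensions were added to wells holding serial concentrations of compound and incubated 3 days at 37 °C in humidified CO2. Viable cells were then counted with a Coulter Counter. CC50 is the concentration reducing viable cell number by 50%.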

| Structure (SMILES) | EC50 (Human alphaherpesvirus 3 [1]) [µg/mL] | EC50 (Human alphaherpesvirus 3 [2]) [µg/mL] | EC50 (Human betaherpesvirus 5 [3]) [µg/mL] | EC50 (Human betaherpesvirus 5 [4]) [µg/mL] | MCC at 72 h [5] [µg/mL] | CC50 at 72 h [6] [µg/mL] |
| --- | --- | --- | --- | --- | --- | --- |
| Cc1cc(-c2ccccc2O)cn2c(CSCCc3ccccc3)cnc12 | > 20 | > 20 | > 100 | > 100 | 100 | > 50 |
| COc1ccc(-c2cc(C)cn3c(CSCCc4ccccc4)cnc23)cc1 | 2 (≈ 5.15 µM) | 3.1 (≈ 7.98 µM) | 2.2 (≈ 5.66 µM) | 2.2 (≈ 5.66 µM) | 20 | 19.6 (≈ 50.4 µM) |
| Nc1nc2c(ncn2COC(CO)CO)c(=O)[nH]1 [GANCICLOVIR] |  |  | 0.51 (≈ 2 µM) |  | 100 | 146 (≈ 572 µM) |
| Cc1cc(-c2ccc(C#N)cc2)cn2c(CSCCc3ccccc3)cnc12 | 2.2 (≈ 5.74 µM) | 2 (≈ 5.21 µM) | 1.8 (≈ 4.69 µM) | 2.5 (≈ 6.52 µM) | ≥ 20 | 10.6 (≈ 27.6 µM) |
| Cc1cc(-c2cccc([N+](=O)[O-])c2)cn2c(CSCCc3ccccc3)cnc12 | 5.6 (≈ 13.9 µM) | 8.3 (≈ 20.6 µM) | 7.6 (≈ 18.8 µM) | 4 (≈ 9.91 µM) | ≥ 100 | 43 (≈ 107 µM) |
| Cc1cc(I)c2ncc(CSCCc3ccccc3)n2c1 | 2.6 (≈ 6.37 µM) | 2.6 (≈ 6.37 µM) | > 0.8 | 1.8 (≈ 4.41 µM) | ≥ 4 | > 50 |
| Cc1cc(-c2cccc(O)c2)c2ncc(CSCCc3ccccc3)n2c1 | 1.6 (≈ 4.27 µM) | 2.9 (≈ 7.74 µM) | > 4 | > 4 | 20 | 11.4 (≈ 30.4 µM) |
| Cc1cc(-c2ccc(O)cc2)c2ncc(CSCCc3ccccc3)n2c1 | 1.7 (≈ 4.54 µM) | 2.7 (≈ 7.21 µM) | 2.2 (≈ 5.87 µM) | 2.2 (≈ 5.87 µM) | 20 | 13.7 (≈ 36.6 µM) |
| Cc1cc(-c2ccccc2)c2ncc(CSCCc3ccccc3)n2c1 | > 4 | > 4 | > 4 | > 4 | 20 | 33 (≈ 92 µM) |
| Cc1cc(-c2cccc(O)c2)cn2c(CSCCc3ccccc3)cnc12 | 2.4 (≈ 6.41 µM) | 3.7 (≈ 9.88 µM) | 2.2 (≈ 5.87 µM) | 2.2 (≈ 5.87 µM) | 20 | 50 (≈ 134 µM) |
| Cc1cc(-c2cccc(C#N)c2)cn2c(CSCCc3ccccc3)cnc12 | > 100 | 81 (≈ 211 µM) | 2.2 (≈ 5.74 µM) | 2.5 (≈ 6.52 µM) | > 100 | > 50 |
| COc1ccc(-c2cc(C)c3ncc(CSCCc4ccccc4)n3c2)cc1 | 2.4 (≈ 6.18 µM) | > 4 | 3.1 (≈ 7.98 µM) | 2.2 (≈ 5.66 µM) | 20 | 25.8 (≈ 66.4 µM) |
| Cc1cc(Br)cn2c(CSCCc3ccccc3)cnc12 | 0.48 (≈ 1.33 µM) | 1.1 (≈ 3.04 µM) | 0.32 (≈ 0.886 µM) | 0.13 (≈ 0.36 µM) | ≥ 2 | 28 (≈ 77.5 µM) |
| Cc1cc(-c2ccccc2)cn2c(CSCCc3ccccc3)cnc12 | 3.6 (≈ 10 µM) | > 4 | 2 (≈ 5.58 µM) | 2.2 (≈ 6.14 µM) | 20 | 31 (≈ 86.5 µM) |
| O=c1[nH]c(=O)n([C@H]2C[C@H](O)[C@@H](CO)O2)cc1/C=C/Br [BRIVUDINE] | 0.0038 (≈ 0.0114 µM) | 362 (≈ 1090 µM) |  |  | > 400 |  |
| COc1cccc(-c2cc(C)c3ncc(CSCCc4ccccc4)n3c2)c1 | > 4 | > 4 | 2.2 (≈ 5.66 µM) | 2.5 (≈ 6.43 µM) | 20 | 36 (≈ 92.7 µM) |
| Nc1ccn(C[C@@H](CO)OCP(=O)(O)O)c(=O)n1.O.O [CIDOFOVIR] |  |  | 0.1 | 0.12 | ≥ 100 | 47 |
| Cc1cc(I)cn2c(CSCCc3ccccc3)cnc12 | 0.68 (≈ 1.67 µM) | 0.43 (≈ 1.05 µM) | > 0.16 | 0.12 (≈ 0.294 µM) | ≥ 0.8 | > 50 |
| Nc1nc2c(ncn2COCCO)c(=O)[nH]1 [ACYCLOVIR] |  |  |  |  | > 400 | > 200 |
| Cc1cc(-c2ccsc2)cn2c(CSCCc3ccccc3)cnc12 | 1.7 (≈ 4.66 µM) | 1.8 (≈ 4.94 µM) | > 0.8 | 1.8 (≈ 4.94 µM) | ≥ 4 | > 50 |
| Cc1cc(-c2cccs2)cn2c(CSCCc3ccccc3)cnc12 | 4 (≈ 11 µM) | > 4 | 2.2 (≈ 6.04 µM) | 2.2 (≈ 6.04 µM) | 20 | 32 (≈ 87.8 µM) |
| Cc1cc(-c2cccc(F)c2)c2ncc(CSCCc3ccccc3)n2c1 | > 4 | > 4 | 2.2 (≈ 5.84 µM) | 2.2 (≈ 5.84 µM) | 20 | 35 (≈ 93 µM) |
| Cc1cc(-c2ccsc2)c2ncc(CSCCc3ccccc3)n2c1 | 8.9 (≈ 24.4 µM) | 8.6 (≈ 23.6 µM) | 2.5 (≈ 6.86 µM) | 2.5 (≈ 6.86 µM) | 100 | > 50 |
| COc1cccc(-c2cc(C)cn3c(CSCCc4ccccc4)cnc23)c1 | 8.3 (≈ 21.4 µM) | 10.3 (≈ 26.5 µM) | 10.9 (≈ 28.1 µM) | 10.9 (≈ 28.1 µM) | 100 | > 50 |
| c1ccc(CCSCc2cnc3ccc(-c4ccccc4)cn23)cc1 | 0.74 (≈ 2.15 µM) | > 0.8 | > 0.8 | > 0.8 | 4 | 9.9 (≈ 28.7 µM) |
| Cc1cc(-c2ccc(O)cc2)cn2c(CSCCc3ccccc3)cnc12 | > 20 | > 100 | > 100 | > 100 | ≥ 100 | > 50 |
| Cc1cc(-c2cccc([N+](=O)[O-])c2)c2ncc(CSCCc3ccccc3)n2c1 | > 20 | > 20 | > 100 | > 100 | 100 | 47 (≈ 116 µM) |
| Cc1cc(-c2cccs2)c2ncc(CSCCc3ccccc3)n2c1 | 7.8 (≈ 21.4 µM) | 4 (≈ 11 µM) | 2.5 (≈ 6.86 µM) | 2.2 (≈ 6.04 µM) | 100 | > 50 |

— ChEMBL document CHEMBL1140488, “Influence of 6 or 8-substitution on the antiviral activity of 3-phenethylthiomethylimidazo[1,2-a]pyridine against human cytomegalovirus (HCMV) and varicella-zoster virus (VZV)” (Bioorg Med Chem, 2007)
